Measurements as given in ChEMBL document CHEMBL3758180, “Synthesis of mixed MOR/KOR efficacy cyclic opioid peptide analogs with antinociceptive activity after systemic administration” (Eur J Med Chem, 2016).
Activity calls are given as the source filed them. Positions of bridges follow the written chain, without caps; N, C: chain ends. Non-standard residues stand in square brackets, D forms with d. Residues, ends and D or L forms follow the SMILES beside them. d1Nal = N[C@H](Cc1cccc2ccccc12)C(=O)O; d2Nal = N[C@H](Cc1ccc2ccccc2c1)C(=O)O; Dmt = Cc1cc(O)cc(C)c1C[C@H](N)C(=O)O

Assays:
Mu-type opioid receptor [1] = target: Mu-type opioid receptor (Homo sapiens, UniProt P35372); experiment: Agonist activity at human recombinant MOR expressed in CHO cells assessed as calcium mobilization by Fluo-4 AM based fluorescence analysis; assay type: functional, cell-based
[2] = target: Kappa-type opioid receptor (Cavia porcellus, UniProt P41144); experiment: Displacement of [3H]nor-BNI from KOR in Dunkin Hartley guinea pig brain homogenates by liquid scintillation counting analysis; assay type: tissue-based
[3] = target: Delta-type opioid receptor (Rattus norvegicus, UniProt P33533); experiment: Displacement of [3H][Ile5,6]deltorphin-2 from DOR in Wistar rat brain homogenates by liquid scintillation counting analysis; assay type: tissue-based
Method in brief: (§1)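 Competition binding in brain membranes of adult male Wistar rats, [3H]DAMGO for MOR or [3H][Ile5,6]deltorphin-2 for DOR. IC50 from log dose-displacement curves, converted to Ki by Cheng-Prusoff. Mean ± SEM of three independent experiments in duplicate.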

Mu-type opioid receptor [4] = target: Mu-type opioid receptor (Rattus norvegicus, UniProt P33535); experiment: Displacement of [3H]DAMGO from MOR in Wistar rat brain homogenates by liquid scintillation counting analysis; assay type: tissue-based; method in brief: as §1
[5] = target: T1, Kappa-type opioid receptor (Homo sapiens, UniProt P41145); experiment: Agonist activity at human recombinant KOR expressed in CHO cells assessed as calcium mobilization by Fluo-4 AM based fluorescence analysis relative to DynA; assay type: functional, cell-based
Method in brief: (§2)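 CHO cells stably co-expressing human recombinant KOR and C-terminally modified Gαqi5; calcium mobilization concentration-response curves. pEC50 from curve fitting with Hill coefficient; intrinsic activity α as ligand Emax over Emax of standard agonist dynorphin A. Mean ± SEM of at least 3 separate experiments, each in duplicate.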

[6] = target: T2, Delta-type opioid receptor (Homo sapiens, UniProt P41143); experiment: Agonist activity at human recombinant DOR expressed in CHO cells assessed as calcium mobilization by Fluo-4 AM based fluorescence analysis relative to DPDPE; assay type: functional, cell-based
Method in brief: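 CHO cells stably co-expressing human recombinant DOR and chimeric Gαqi5 (G66D variant); intracellular calcium rise measured across concentration-response curves. Agonist potency as pEC50; efficacy as intrinsic activity α, ratio of ligand Emax to standard agonist (DPDPE) Emax. Mean ± SEM, at least 3 separate experiments in duplicate.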

Mus musculus [7] = experiment: Antinociceptive activity in BalbC albino mouse assessed as latency of jumping at 10 mg/kg, ip after 15 mins by hot-plate method; assay type: functional
[8] = target: T1, Kappa-type opioid receptor; experiment: Agonist activity at human recombinant KOR expressed in CHO cells assessed as calcium mobilization by Fluo-4 AM based fluorescence analysis; assay type: functional, cell-based; method in brief: as §2
[9] = target: T2, Delta-type opioid receptor; experiment: Agonist activity at human recombinant DOR expressed in CHO cells assessed as calcium mobilization by Fluo-4 AM based fluorescence analysis; assay type: functional, cell-based
Mus musculus [10] = experiment: Antinociceptive activity in icv dosed BalbC albino mouse assessed as latency of jumping after 10 mins by hot-plate method; assay type: functional
Method in brief: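 Injection icv into left lateral ventricle (10 μL/animal) of hand-restrained mice; hot-plate test at 55 ± 0.5°C 10 min post-injection, jumping latency with 240 s cut-off. Response as %MPE = (t1 − t0)/(t2 − t0) × 100; ED50 by nonlinear regression; 7-10 animals per group.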

[11] = Stability of compound in Wistar rat brain homogenate assessed as compound remaining after 90 mins by RP-HPLC analysis; assay type: ADME; conditions: read-out: Stability
Method in brief: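 Peptide incubated with Wistar rat brain homogenate at 37°C, sampled at 0, 7.5, 15, 22.5, 30 and 90 min; remaining intact peptide quantified by RP-HPLC peak area %; value is amount left at 90 min.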

Mus musculus [12] = experiment: Antinociceptive activity in BalbC albino mouse assessed as latency of jumping at 3 mg/kg, ip after 30 to 60 mins by hot-plate method; assay type: functional, organism-based
Method in brief: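 Time course after single ip dose of 3 mg/kg; hot-plate (55 ± 0.5°C) jump latency read at 15, 30, 45 and 60 min, 240 s cut-off. Expressed as %MPE from control, test and cut-off latencies; mean ± SEM, 7-10 mice per group, each tested once.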

Mus musculus [13] = experiment: Antinociceptive activity in BalbC albino mouse assessed as latency of jumping at 3 mg/kg, ip after 15 mins by hot-plate method; assay type: functional, organism-based
[14] = Retention time of compound by RP-HPLC analysis; assay type: physicochemical
Mus musculus [15] = experiment: Antinociceptive activity in ip dosed BalbC albino mouse assessed as latency of jumping after 15 mins by hot-plate method; assay type: functional; conditions: for ED50: 0.25 h
[16] = target: T2, Delta-type opioid receptor; experiment: Agonist activity at human recombinant DOR expressed in CHO cells assessed as calcium mobilization up to 1 uM by Fluo-4 AM based fluorescence analysis; assay type: functional, cell-based

Kappa-type opioid receptor (Cavia porcellus, UniProt P41144), sequence (P41144 whole entry): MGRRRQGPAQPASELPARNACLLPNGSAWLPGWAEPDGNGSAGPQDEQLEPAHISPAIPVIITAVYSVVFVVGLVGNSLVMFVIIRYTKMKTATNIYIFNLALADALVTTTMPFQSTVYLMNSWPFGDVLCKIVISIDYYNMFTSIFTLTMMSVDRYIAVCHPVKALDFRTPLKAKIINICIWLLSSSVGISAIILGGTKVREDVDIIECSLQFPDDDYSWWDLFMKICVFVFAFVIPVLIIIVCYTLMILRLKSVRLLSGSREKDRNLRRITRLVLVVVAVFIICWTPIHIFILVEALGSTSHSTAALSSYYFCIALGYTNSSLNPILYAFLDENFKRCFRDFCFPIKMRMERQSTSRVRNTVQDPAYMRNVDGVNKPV
Mu-type opioid receptor (Homo sapiens, UniProt P35372), sequence (P35372 whole entry): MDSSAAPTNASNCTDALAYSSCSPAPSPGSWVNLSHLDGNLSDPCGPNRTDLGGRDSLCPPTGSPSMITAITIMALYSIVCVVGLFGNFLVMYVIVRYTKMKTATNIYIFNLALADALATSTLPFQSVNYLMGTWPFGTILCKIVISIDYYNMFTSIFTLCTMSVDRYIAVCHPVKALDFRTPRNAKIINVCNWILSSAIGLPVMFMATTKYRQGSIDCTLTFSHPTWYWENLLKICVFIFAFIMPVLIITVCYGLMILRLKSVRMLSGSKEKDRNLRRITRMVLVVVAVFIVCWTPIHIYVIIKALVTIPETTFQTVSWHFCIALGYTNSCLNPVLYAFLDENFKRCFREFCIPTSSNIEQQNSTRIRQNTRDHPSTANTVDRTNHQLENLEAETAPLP
Delta-type opioid receptor (Rattus norvegicus, UniProt P33533), sequence (P33533 whole entry): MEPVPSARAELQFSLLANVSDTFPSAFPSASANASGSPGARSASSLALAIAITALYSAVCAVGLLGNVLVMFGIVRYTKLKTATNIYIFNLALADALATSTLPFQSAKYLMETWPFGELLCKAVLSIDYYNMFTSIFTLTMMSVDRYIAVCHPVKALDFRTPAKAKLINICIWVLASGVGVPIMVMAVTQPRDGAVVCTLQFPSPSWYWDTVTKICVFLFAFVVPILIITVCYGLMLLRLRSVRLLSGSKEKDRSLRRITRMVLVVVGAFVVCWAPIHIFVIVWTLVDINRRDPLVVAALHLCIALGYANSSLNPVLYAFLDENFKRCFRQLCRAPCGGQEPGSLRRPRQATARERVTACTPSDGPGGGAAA
T1 sequence (P41145 whole entry): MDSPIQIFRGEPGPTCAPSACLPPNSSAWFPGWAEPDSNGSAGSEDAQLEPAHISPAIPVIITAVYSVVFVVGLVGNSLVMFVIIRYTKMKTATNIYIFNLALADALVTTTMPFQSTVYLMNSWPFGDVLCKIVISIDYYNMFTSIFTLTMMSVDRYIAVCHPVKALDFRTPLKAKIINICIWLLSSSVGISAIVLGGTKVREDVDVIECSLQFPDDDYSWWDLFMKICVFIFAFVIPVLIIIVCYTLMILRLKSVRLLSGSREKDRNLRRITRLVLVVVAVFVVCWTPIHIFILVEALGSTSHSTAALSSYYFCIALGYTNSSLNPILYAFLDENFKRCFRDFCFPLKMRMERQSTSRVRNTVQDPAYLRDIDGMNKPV
T2 sequence (P41143 whole entry): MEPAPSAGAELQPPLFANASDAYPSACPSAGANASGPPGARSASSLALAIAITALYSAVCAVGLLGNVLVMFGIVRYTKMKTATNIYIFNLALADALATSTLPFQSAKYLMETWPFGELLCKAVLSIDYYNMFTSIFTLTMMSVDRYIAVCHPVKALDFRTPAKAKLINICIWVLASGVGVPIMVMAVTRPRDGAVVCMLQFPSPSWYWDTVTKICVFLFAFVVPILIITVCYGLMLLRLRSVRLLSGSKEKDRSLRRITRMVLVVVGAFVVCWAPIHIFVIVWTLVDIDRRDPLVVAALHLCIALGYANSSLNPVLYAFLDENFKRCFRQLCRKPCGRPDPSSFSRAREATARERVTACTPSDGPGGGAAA
Mu-type opioid receptor (Rattus norvegicus, UniProt P33535), sequence (P33535 whole entry): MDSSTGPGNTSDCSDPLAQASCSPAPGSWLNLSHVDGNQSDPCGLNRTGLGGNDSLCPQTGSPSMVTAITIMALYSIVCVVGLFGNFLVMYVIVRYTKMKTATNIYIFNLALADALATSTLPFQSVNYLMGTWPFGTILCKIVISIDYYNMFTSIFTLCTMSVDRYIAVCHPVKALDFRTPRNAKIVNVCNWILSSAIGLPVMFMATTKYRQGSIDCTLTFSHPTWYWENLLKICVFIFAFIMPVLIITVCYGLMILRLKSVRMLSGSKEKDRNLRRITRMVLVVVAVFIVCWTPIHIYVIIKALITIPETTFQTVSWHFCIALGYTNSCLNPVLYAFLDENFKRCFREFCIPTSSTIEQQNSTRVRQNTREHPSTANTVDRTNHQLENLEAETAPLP

| SMILES | EC50 (Mu-type opioid receptor [1]) [nM] | Ki [2] [nM] | Ki [3] [nM] | Ki (Mu-type opioid receptor [4]) [nM] | Emax [5] [%] | Intrinsic activity [5] | Intrinsic activity [6] | Activity (Mus musculus [7]) [%] | EC50 [8] [nM] | EC50 [9] [nM] | ED50 (Mus musculus [10]) [µg] | remaining at 1.5 h [11] [%] | Activity (Mus musculus [12]) | Activity (Mus musculus [13]) | Retention_time [14] [min] | Activity (Mus musculus [15]) | ED50 (Mus musculus [15]) [mg/kg] | pEC50 [16] |
| --- | --- | --- | --- | --- | --- | --- | --- | --- | --- | --- | --- | --- | --- | --- | --- | --- | --- | --- |
| Cc1cc(O)cc(C)c1C[C@H](N)C(=O)N[C@@H]1CCCCNC(=O)C[C@@H](C(N)=O)NC(=O)[C@@H](Cc2cccc3ccccc23)NC(=O)[C@H](Cc2ccccc2)NC1=O (H-[Dmt][dK]F[d1Nal]D-NH2; lactam 2-5) | 5.62 | 1.78 | 51.2 | 0.25 | 79 | 0.74 | 0.5 | 82 | 41.7 | 64.6 | 0.06 | 96 | inactive | Active | 16.02 | Dose-dependent effect | 1.16 | – |
| NC(=O)[C@H](Cc1ccccc1)NC(=O)[C@H](Cc1ccccc1)NC(=O)[C@@H]1CCCN1C(=O)[C@@H](N)Cc1ccc(O)cc1 [ENDOMORPHIN 2] | – | – | – | – | – | – | – | – | – | – | 1.82 | 0.61 | – | – | 17.25 | – | – | – |
| Cc1cc(O)cc(C)c1C[C@H](N)C(=O)N[C@@H]1CCCCNC(=O)C[C@@H](C(N)=O)NC(=O)[C@H](Cc2ccccc2)NC(=O)[C@@H](Cc2cccc3ccccc23)NC1=O | 20 | 56.6 | 9170 | 69.2 | – | 0.43 | – | 17 | 1290 | – | 0.714 | 93.8 | – | – | 16.21 | – | – | inactive |
| NC(=O)[C@@H]1CC(=O)NCCCC[C@@H](NC(=O)[C@@H](N)Cc2ccc(O)cc2)C(=O)N[C@@H](Cc2ccccc2)C(=O)N[C@@H](Cc2ccccc2)C(=O)N1 (H-Y[dK]FFD-NH2; lactam 2-5) | 2.04 | 1.12 | 171 | 0.35 | 106 | 1 | – | 88 | 6.61 | – | 0.05 | 96 | inactive | Active | 20.5 | Dose-dependent effect | < 0.01 | – |
| Cc1cc(O)cc(C)c1C[C@H](N)C(=O)N[C@@H]1CCCCNC(=O)C[C@@H](C(N)=O)NC(=O)[C@H](Cc2ccccc2)NC(=O)[C@@H](Cc2ccc3ccccc3c2)NC1=O | 11.5 | 751 | 4250 | 16.8 | – | 0.31 | – | 24 | 1700 | – | 0.533 | 85.4 | – | – | 16.38 | – | – | inactive |
| CC[C@H](C)[C@H](NC(=O)[C@H](CCCNC(=N)N)NC(=O)[C@H](CCCNC(=N)N)NC(=O)[C@H](CC(C)C)NC(=O)[C@H](Cc1ccccc1)NC(=O)CNC(=O)CNC(=O)[C@@H](N)Cc1ccc(O)cc1)C(=O)N[C@@H](CCCNC(=N)N)C(=O)N1CCC[C@H]1C(=O)N[C@@H](CCCCN)C(=O)N[C@@H](CC(C)C)C(=O)N[C@@H](CCCCN)C(=O)O [ANALOG OF DYNORPHIN A] | – | – | – | – | – | – | 0.99 | – | – | – | – | – | – | – | – | – | – | – |
| Cc1cc(O)cc(C)c1C[C@H](N)C(=O)N[C@@H]1CCCCNC(=O)C[C@@H](C(N)=O)NC(=O)[C@@H](Cc2ccc3ccccc3c2)NC(=O)[C@H](Cc2ccccc2)NC1=O (H-[Dmt][dK]F[d2Nal]D-NH2; lactam 2-5) | 3.63 | 1.02 | 110 | 0.44 | – | 0.44 | 0.31 | 55 | 102 | 53.7 | 0.08 | 95.6 | inactive | Active | 16.1 | Dose-dependent effect | 3.24 | – |
